Experimental data published in publication PMC3987113 (Toxicology and applied pharmacology, 2009).
Where “and” joins values, the source holds several entries; their conditions need not be identical. Equal entries are not always repeated. Entries after “also recorded” stand apart in the source; their conditions may differ. Where two headings read alike, the source gives them in different places.

Key:
[1] = test system: hepatic gene expression; test: Hepatic gene expression, Agilent 4 x 44K microarrays; format: in vivo, C57BL/6 mice
[2] = Hepatic tissue level quantification by HRGC/HRMS; format: in vivo, C57BL/6 mice; conditions: liver
[3] = test system: hepatic gene expression; test: QRT-PCR verification of hepatic gene expression; format: in vivo, C57BL/6 mice
[4] = Body and liver weights, time course study; format: in vivo, C57BL/6 mice; conditions: for Liver weight / Relative liver weight / Body weight gain / Terminal body weight: 300 mg/kg PCB153 or 30 μg/kg TCDD, mean ± SD, n=5; for Body weight gain: terminal body weight divided by body weight prior to dosing
[5] = test system: hepatic gene expression; test: Dose-response modeling of microarray data; format: in vivo, C57BL/6 mice; conditions: Mus musculus, 24 h
[6] = test system: Cyp2c55; test: Dose-response modeling of microarray data; format: in vivo, C57BL/6 mice; conditions: C57BL/6, mouse, liver, oral
[7] = test system: Cyp2b10; test: Dose-response modeling of microarray data; format: in vivo, C57BL/6 mice; conditions: C57BL/6, mouse, liver, oral
[8] = test system: liver of immature, ovariectomized C57BL/6 mice; test: Liver histopathology; format: in vivo
[9] = Body and liver weights, 24 h dose-response study; format: in vivo, C57BL/6 mice; conditions: for Liver weight / Relative liver weight / Body weight gain / Terminal body weight: 24 h; for Liver weight / Relative liver weight / Terminal body weight: mean ± SD, n=5; for Body weight gain: terminal body weight divided by body weight prior to dosing; for Terminal body weight: single gavage
Procedure, shortened: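 Immature ovariectomized female C57BL/6 mice, acclimatized 3 days, received a single oral gavage on PND 28 of 1, 3, 10, 30, 100 or 300 mg/kg test compound or sesame oil vehicle (0.1 ml), n=5 per group, sacrificed 24 h later. Compound was dissolved in acetone, diluted in sesame oil and the acetone evaporated under nitrogen. Analysis by ANOVA with Tukey's or Dunnett's post hoc test, p<0.05.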

[10] = hepatic mRNA, 300 mg/kg PCB153, maximum fold change, |fold change|≥1.5, P1(t)≥0.985
[11] = hepatic mRNA, 300 mg/kg PCB153, maximum fold change, |fold change|≥1.5, P1(t)≥0.985, 300 mg/kg
[12] = 300 mg/kg PCB153 or 30 μg/kg TCDD

Clc1cc(Cl)c(-c2cc(Cl)c(Cl)cc2Cl)cc1Cl [PCB153, 2,2′,4,4′,5,5′-hexachlorobiphenyl]
Induction of CAR/PXR regulated genes Cyp2b10, Cyp3a11, Ces2, Insig2, Abcc3 ([1]; PCB153 dose-response study): dose-dependently induced | PCB153 fold change, Abcc3 [1, 10]: 1.9 fold | PCB153 fold change, Acsl3 [1, 10]: −3.1 fold | PCB153 fold change, Agpat4 [1, 10]: −1.9 fold | PCB153 fold change, Akr1b7 [1, 10]: 22.1 fold | PCB153 fold change, Akr1c20 [1, 10]: −2.3 fold | PCB153 fold change, Aox1 [1, 10]: 2.9 fold | PCB153 fold change, Cdca2 [1, 10]: 2.8 fold | PCB153 fold change, Cds2 [1, 10]: 1.7 fold | PCB153 fold change, Ces2 [1, 10]: 5.8 fold | PCB153 fold change, Cyp2b9 [1, 10]: 7.6 fold | PCB153 fold change, Cyp2b10 [1, 10]: 27.5 fold | PCB153 fold change, Cyp2b23 [1, 10]: 19.7 fold | PCB153 fold change, Cyp2c54 [1, 10]: 2.4 fold | PCB153 fold change, Cyp3a25 [1, 10]: 3.8 fold | PCB153 fold change, Dhfr [1, 10]: −2.1 fold | PCB153 fold change, Elovl6 [1, 10]: −3.8 fold | PCB153 fold change, Fasn [1, 10]: −3.9 fold | PCB153 fold change, Fmo5 [1, 10]: 3.0 fold | PCB153 fold change, Gadd45a [1, 10]: 2.0 fold | PCB153 fold change, Gpx2 [1, 10]: 1.7 fold | PCB153 fold change, Gsta2 [1, 10]: 4.1 fold | PCB153 fold change, Gstm4 [1, 10]: 4.0 fold | PCB153 fold change, Gstt3 [1, 10]: 1.7 fold | PCB153 fold change, Hmgcr [1, 10]: −5.3 fold | PCB153 fold change, Hsd17b2 [1, 10]: −2.0 fold | PCB153 fold change, Insig2 [1, 10]: 5.9 fold | PCB153 fold change, Mad1l1 [1, 10]: 2.4 fold | PCB153 fold change, Myc [1, 10]: 2.9 fold | PCB153 fold change, Nol3 [1, 10]: 4.9 fold | PCB153 fold change, Pla2g12a [1, 10]: 1.7 fold | PCB153 fold change, Slc1a4 [1, 10]: −2.5 fold | PCB153 fold change, Slc23a1 [1, 10]: 2.3 fold | PCB153 fold change, Smpd3 [1, 10]: 10.8 fold | PCB153 fold change, Srebf1 [1, 10]: −2.4 fold | PCB153 fold change, Srebf2 [1, 10]: −2.1 fold | PCB153 fold change, Ugdh [1, 10]: 2.5 fold | PCB153 fold change, Cyp2c55 [1, 11]: 48 fold and 48.4 fold | PCB153 fold change, Gadd45b [1, 11]: 10.7 fold | PCB153 fold change, Zwint [1, 11]: 1.8 fold | Ccl9 expression ([1]; hepatic mRNA, PCB153): induced expression | Down-regulation of Acsl3, Srebf1 and Srebf2 ([1]; hepatic mRNA, PCB153): −2.1 to −3.1 fold | Hepatic PCB153 levels in dose-response study ([2]; 24 h, 1-300 mg/kg, significantly different from controls): dose-dependent increase in hepatic levels | Decrease of hepatic level after 7 days ([2]; 168 h vs 24 h, single gavage 300 mg/kg PCB153 or 30 μg/kg TCDD): ~ 3.3 fold | Induction of AhR-battery genes (Cyp1a1, Cyp1a2, Tiparp) ([3]; 300 mg/kg PCB153 compared to TCDD, Fig. 6A-B): modestly induced | Cyp1a2 induction ([3]; hepatic mRNA, time course, 30 μg/kg TCDD (Fig. 6A) or 300 mg/kg PCB153 (Fig. 6B)): ~ 1.8 fold | Elovl5 fold change ([3]; hepatic mRNA, time course, 300 mg/kg PCB153 or 30 μg/kg TCDD (Fig. 6A-B)): −1.9 fold | Effect on relative liver weight (RLW), time course study ([4]; 300 mg/kg PCB153): increased (p<0.05) relative liver weight (RLW) at 72 and 168 h | Liver weight ([4]; 4 h): 0.712 ± 0.048 g | Relative liver weight ([4]; 4 h): 0.057 ± 0.001 | Body weight gain ([4]; 4 h): 1.0 ± 0.0 | Terminal body weight ([4]; 4 h after single gavage): 12.5 ± 0.8 g | Liver weight ([4]; 12 h): 0.730 ± 0.075 g | Relative liver weight ([4]; 12 h): 0.056 ± 0.003 | Body weight gain ([4]; 12 h): 1.0 ± 0.0 | Terminal body weight ([4]; 12 h after single gavage): 13.0 ± 0.6 g | Liver weight ([4]; 24 h): 0.813 ± 0.137 g | Relative liver weight ([4]; 24 h): 0.061 ± 0.009 | Body weight gain ([4]; 24 h): 1.1 ± 0.0 | Terminal body weight ([4]; 24 h after single gavage): 13.3 ± 0.9 g | Liver weight ([4]; 72 h): 1.086 ± 0.135 g | Relative liver weight ([4]; 72 h): 0.069 ± 0.007 | Body weight gain ([4]; 72 h): 1.1 ± 0.0 | Terminal body weight ([4]; 72 h after single gavage): 15.7 ± 0.7 g | Liver weight ([4]; 168 h): 1.280 ± 0.074 g | Relative liver weight ([4]; 168 h): 0.072 ± 0.002 | Body weight gain ([4]; 168 h): 1.4 ± 0.1 | Terminal body weight ([4]; 168 h after single gavage): 17.9 ± 1.2 g | Effect on body weight gain ([4]; any of the PCB153 doses or time points): No significant decreases in body weight gain | ED50 ([5]; read-out: ED50, Abcc3): 2.9 mg/kg | ED50 ([5]; read-out: ED50, Entpd5): 34.2 mg/kg | ED50 ([5]; read-out: ED50, Nol3): 33.9 mg/kg | ED50 at 24 h [6]: 31.7 mg/kg | ED50 at 24 h [7]: 38.1 mg/kg | Hepatocellular hypertrophy, time course study ([8]; 300 mg/kg PCB153): increasing hypertrophic responses between 24 and 168 h; also recorded: induced hepatocellular hypertrophy between 24 and 168 h | Hepatocellular vacuolization, dose-response study ([8]; 300 mg/kg PCB153, 24 h): induced the highest levels of hepatocellular vacuolization | Hepatic lipid accumulation, Oil Red O staining [8, 12]: no fatty accumulation | Necrosis and immune (mixed) cell infiltration in liver [8, 12]: did not elicit immune cell infiltration or necrosis; also recorded: absent; also recorded: did not induce necrosis or immune cell infiltration | Hepatic inflammation ([8]; 300 mg/kg PCB153 or 30 μg/kg TCDD, time course): almost absent | Hepatocellular vacuolization, time course study ([8]; 300 mg/kg PCB153 or 30 μg/kg TCDD, Fig. 2 at 168 h): minimal vacuolization and hepatocellular hypertrophy | Hepatocellular hypertrophy, dose-response study ([8]; PCB153, 24 h): incidences of hypertrophy were not observed | Liver weight ([9]; 1 mg/kg): 0.850 ± 0.121 g | Relative liver weight ([9]; 1 mg/kg): 0.059 ± 0.002 | Body weight gain ([9]; 1 mg/kg): 1.1 ± 0.0 | Terminal body weight ([9]; 1 mg/kg): 14.3 ± 1.8 g | Liver weight ([9]; 3 mg/kg): 0.865 ± 0.119 g | Relative liver weight ([9]; 3 mg/kg): 0.060 ± 0.002 | Body weight gain ([9]; 3 mg/kg): 1.1 ± 0.0 | Terminal body weight ([9]; 3 mg/kg): 14.4 ± 1.7 g | Liver weight ([9]; 10 mg/kg): 0.721 ± 0.073 g | Relative liver weight ([9]; 10 mg/kg): 0.056 ± 0.004 | Body weight gain ([9]; 10 mg/kg): 1.1 ± 0.1 | Terminal body weight ([9]; 10 mg/kg): 12.7 ± 1.1 g | Liver weight ([9]; 30 mg/kg): 0.836 ± 0.066 g | Relative liver weight ([9]; 30 mg/kg): 0.062 ± 0.001 | Body weight gain ([9]; 30 mg/kg): 1.1 ± 0.0 | Terminal body weight ([9]; 30 mg/kg): 13.4 ± 1.0 g | Liver weight ([9]; 100 mg/kg): 0.829 ± 0.071 g | Relative liver weight ([9]; 100 mg/kg): 0.060 ± 0.002 | Body weight gain ([9]; 100 mg/kg): 1.1 ± 0.0 | Terminal body weight ([9]; 100 mg/kg): 13.8 ± 1.1 g | Effect on relative liver weight (RLW), dose-response study ([9]; 300 mg/kg PCB153, 24 h): significantly increased RLW at 24 h | Liver weight ([9]; 300 mg/kg): 0.855 ± 0.152 g | Relative liver weight ([9]; 300 mg/kg): 0.067 ± 0.003 | Body weight gain ([9]; 300 mg/kg): 1.1 ± 0.0 | Terminal body weight ([9]; 300 mg/kg): 12.7 ± 1.9 g
